The subject of one experiment is HeLa. As to the kind of experiment: Cytotoxicity against human HeLa cells after 72 hrs by CCK8 assay. Format: functional, cell-based. In general terms: Tetrazolium assays rely on reduction of a dye to a coloured formazan, in cell work by metabolically active cells.
A further experiment concerns U-937. The experiment in a line: Cytotoxicity against human U937 cells after 72 hrs by CCK8 assay. Conditions: U-937, 72 h.
Another experiment relates to A549. As to the kind of experiment: Cytotoxicity against human A549 cells after 72 hrs by CCK8 assay. Format: functional, cell-based. Conditions: A549, 72 h.
The subject of another experiment is HepG2. The experiment in a line: Cytotoxicity against human HepG2 cells after 72 hrs by CCK8 assay. Conditions: HepG2, 72 h.
The target of experiment [1] is Cyclin-dependent kinase 2 (Homo sapiens, UniProt P24941). As to the kind of experiment: Binding affinity to CDK2 (unknown origin) by surface plasmon resonance analysis. A digest of the protocol:
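CDK-2 amine-coupled to CM5 chip flow cell 2 (50 μg/mL in 10 mM acetate pH 4.5, ~5500 RU). BSA reference cell (pH 3.8, ~6000 RU) subtracted. Running buffer PBS pH 7.4, 25 °C, 30 μL/min. Analytes at several concentrations injected 120 s, 120 s dissociation, with solvent correction. Glycine-HCl pH 2.1 regeneration for 30 s. Kd from steady-state affinity model fit.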
(Surface plasmon resonance follows binding to a sensor surface in real time, without labels.)

Structures are written as SMILES. Bounds are passed on as bounds.

The IC50 is the concentration that gives 50% inhibition. A low value points to greater potency in that assay. Turning to `C=C1CCC[C@H]2[C@](C)(CC3=C(O)C(=O)C=C(NCCc4ccccc4)C3=O)[C@@H](C)CC[C@]12C`, the IC50 in the experiment with HeLa was 5.4 µM; in the experiment with U-937, 0.6 µM; in the experiment on A549, > 10 µM; in the experiment on HepG2 it was 3.5 µM.

One may read the Kd as a measure of binding affinity in units of concentration. `C=C1CCC[C@H]2[C@]3(C)CC4=C(O[C@]3(C)CC[C@]12C)C(=O)C=C(NC)C4=O` had a Kd in experiment [1] of 4.8 µM. Besides, the IC50 with A549 was > 10 µM.

As for `C=C1CCC[C@@]23OC4=C(C[C@]2(C)[C@@H](C)CC[C@@]13C)C(=O)C(OCC)=CC4=O`, the IC50 in the experiment on A549 is > 10 µM.

Regarding `C=C1CCC[C@@H]2[C@@]1(C)CC[C@@]1(C)OC3=C(C[C@@]21C)C(=O)C(NC)=CC3=O`, in the experiment with A549, the IC50 was > 10 µM.

As to `C=C1CCC[C@H]2[C@]3(C)CC4=C(O[C@]3(C)CC[C@]12C)C(=O)C=C(OCC)C4=O`, the IC50 in the experiment with A549 is > 10 µM.

Take `C=C1CCC[C@@]23OC4=C(C[C@]2(C)[C@@H](C)CC[C@@]13C)C(=O)C(NC)=CC4=O`: in the experiment with A549, the IC50 was > 10 µM.

In the case of `CCOC1=CC(=O)C2=C(C[C@@H]3[C@@]4(C)CCCC(C)(C)[C@@H]4CC[C@@]3(C)O2)C1=O`, the IC50 in the experiment on A549 is > 10 µM.

In the experiment on A549, `COc1cccc2c1C(=O)c1c(O)c3c(c(O)c1C2=O)C[C@@](O)(C(=O)CO)C[C@@H]3O[C@H]1C[C@H](N)[C@H](O)[C@H](C)O1` [DOXORUBICIN] came in with an IC50 of 0.1 µM.

The values are drawn from ChEMBL document CHEMBL4118028, “Sesquiterpene Quinones/Hydroquinones from the Marine Sponge Spongia pertusa Esper” (J Nat Prod, 2017).
